{
  "source": "ChEMBL document CHEMBL1122206",
  "about": "“Use of adenine nucleotide derivatives to assess the potential of exo-active-site-directed reagents as species- or isozyme-specific enzyme inactivators. 5. Interactions of adenosine 5'-triphosphate derivatives with rat pyruvate kinases, Escherichia coli thymidine kinase, and yeast and rat …” (1982)",
  "key": {"[1]": {"molecular_target": "T1, Hexokinase-2 (Rattus norvegicus) (UniProt P27881)", "T1 sequence (whole entry)": "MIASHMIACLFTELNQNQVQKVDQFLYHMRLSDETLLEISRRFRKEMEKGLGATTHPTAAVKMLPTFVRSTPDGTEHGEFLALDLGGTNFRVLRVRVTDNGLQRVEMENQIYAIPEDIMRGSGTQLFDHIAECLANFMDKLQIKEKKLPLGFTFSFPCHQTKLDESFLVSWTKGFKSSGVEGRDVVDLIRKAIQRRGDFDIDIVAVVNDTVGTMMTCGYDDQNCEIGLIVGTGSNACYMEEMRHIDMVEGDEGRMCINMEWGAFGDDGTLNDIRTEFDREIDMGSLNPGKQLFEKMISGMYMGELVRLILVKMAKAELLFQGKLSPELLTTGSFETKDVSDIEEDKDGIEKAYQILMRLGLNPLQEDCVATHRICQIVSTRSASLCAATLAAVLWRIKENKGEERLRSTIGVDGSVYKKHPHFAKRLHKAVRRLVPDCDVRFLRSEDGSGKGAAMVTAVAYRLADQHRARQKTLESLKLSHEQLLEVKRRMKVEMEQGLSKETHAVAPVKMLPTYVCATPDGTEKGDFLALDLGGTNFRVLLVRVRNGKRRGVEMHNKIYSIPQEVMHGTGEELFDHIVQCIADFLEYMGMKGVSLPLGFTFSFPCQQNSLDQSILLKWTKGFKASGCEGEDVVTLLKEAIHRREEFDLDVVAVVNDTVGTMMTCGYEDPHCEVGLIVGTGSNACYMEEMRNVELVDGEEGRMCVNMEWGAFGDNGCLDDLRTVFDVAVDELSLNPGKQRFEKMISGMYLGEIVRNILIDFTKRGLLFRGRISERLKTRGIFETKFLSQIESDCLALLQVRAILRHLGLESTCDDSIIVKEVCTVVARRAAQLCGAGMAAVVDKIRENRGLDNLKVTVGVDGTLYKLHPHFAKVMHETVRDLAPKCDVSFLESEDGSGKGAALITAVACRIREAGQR", "test": "Substrate activity against Rat hexokinase II as 1:1 Mg complex at 5.0 mM", "outline": "(§1)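 Hexokinase activity read at 22 °C as A340 change, coupled to glucose-6-phosphate dehydrogenase, in 0.05 M Tris-HCl pH 7.6 with 6.6 mM MgCl2, 10 mM α-D-glucose and 0.93 mM NADP. Donor was 5.0 mM MgATP derivative (1:1 Mg complex) in place of ATP. Yeast HK was isoelectric-focused. Rat HK I and III came from electrofocused liver extract, HK II from dialysed muscle extract.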"}, "[2]": {"molecular_target": "T2, Hexokinase-3 (Rattus norvegicus) (UniProt P27926)", "T2 sequence (whole entry)": "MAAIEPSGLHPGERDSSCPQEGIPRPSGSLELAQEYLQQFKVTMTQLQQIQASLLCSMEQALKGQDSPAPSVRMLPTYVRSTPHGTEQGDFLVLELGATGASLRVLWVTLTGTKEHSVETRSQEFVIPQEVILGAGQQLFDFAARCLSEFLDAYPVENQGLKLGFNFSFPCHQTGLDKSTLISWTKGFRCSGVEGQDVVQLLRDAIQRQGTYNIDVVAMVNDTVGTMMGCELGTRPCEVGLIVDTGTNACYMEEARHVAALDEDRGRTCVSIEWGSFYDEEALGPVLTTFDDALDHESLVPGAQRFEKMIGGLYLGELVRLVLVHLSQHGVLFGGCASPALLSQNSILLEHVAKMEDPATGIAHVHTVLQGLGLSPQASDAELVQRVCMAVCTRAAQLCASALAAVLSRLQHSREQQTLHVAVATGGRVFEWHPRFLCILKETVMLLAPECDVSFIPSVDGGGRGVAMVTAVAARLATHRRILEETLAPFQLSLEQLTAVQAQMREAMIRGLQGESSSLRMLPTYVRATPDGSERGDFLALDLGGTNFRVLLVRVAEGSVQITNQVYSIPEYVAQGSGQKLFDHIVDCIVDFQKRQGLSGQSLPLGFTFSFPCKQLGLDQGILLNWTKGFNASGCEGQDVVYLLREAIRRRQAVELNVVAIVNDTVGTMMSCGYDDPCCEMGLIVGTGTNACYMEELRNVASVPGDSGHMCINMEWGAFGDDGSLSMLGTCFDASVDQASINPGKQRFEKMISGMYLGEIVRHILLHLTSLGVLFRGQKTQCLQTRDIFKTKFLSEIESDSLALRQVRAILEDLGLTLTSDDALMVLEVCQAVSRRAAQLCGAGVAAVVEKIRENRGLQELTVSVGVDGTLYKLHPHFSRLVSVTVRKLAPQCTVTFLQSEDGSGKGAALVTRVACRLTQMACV", "test": "Substrate activity for rat hexokinase III as 1:1 Mg complex at 5.0 mM", "outline": "as §1"}, "Saccharomyces cerevisiae [3]": {"system": "Saccharomyces cerevisiae", "test": "Compound was tested for time dependent inhibition of hexokinase activity after 6 hr, at 0 degrees celsius, with 10 mM ATP derivative in yeast hexokinase"}, "[4]": {"test": "Tested for the velocity of 2.8 mM compound relative to that of 2.8 mM MgATP in the assay", "outline": "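E. coli TK substrate test. 0.5 h after adding inhibitor, the mixture was diluted to 2.8 mM derivative in thymidine assay medium without ATP and with 1.42 mM MnCl2. Incubated 15 min at 37 °C, in the linear range. [14C]TMP formed was compared with that from 2.8 mM ATP under the same conditions.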"}, "[5]": {"test": "Compound was tested for substrate constants with yeast hexokinase. Maximal velocity Vmax was reported", "outline": "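Hexokinase KM and Vmax taken from linear double-reciprocal plots of initial velocity vs. nucleotide level. Assays at 22 °C, coupled to glucose-6-phosphate dehydrogenase (A340), in 0.05 M Tris-HCl pH 7.6 with 6.6 mM MgCl2, 10 mM glucose and 0.93 mM NADP. Yeast HK was isoelectric-focused. Rat HK I and III came from liver, HK II from muscle (male Sprague-Dawley).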"}, "[6]": {"test": "Substrate concentration for half maximal velocity was reported for rat hexokinase II", "outline": "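Coupled glucose-6-phosphate dehydrogenase/NADP assay: A340 rate at 22 °C in 0.05 M Tris-HCl pH 7.6 with 6.6 mM MgCl2, 10 mM α-D-glucose and 0.93 mM NADP, nucleotide varied. KM was taken from linear double-reciprocal plots. Rat HK I and III came from electrofocused, dialysed liver extract, HK II from dialysed muscle extract, and yeast HK was isoelectric-focused.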"}, "[7]": {"molecular_target": "T1, Hexokinase-2 (Rattus norvegicus)", "test": "Time dependent inhibition of hexokinase 2 activity after 6 h, at 5 mM compound"}, "Saccharomyces cerevisiae [8]": {"system": "Saccharomyces cerevisiae", "test": "Substrate activity against yeast hexokinase as 1:1 Mg complexes at 5.0 mM", "outline": "as §1"}},
  "data": [
    {"smiles": "Nc1ncnc2c1ncn2[C@@H]1O[C@H](COP(=O)(O)OP(=O)(O)OP(=O)(O)O)[C@@H](O)[C@H]1O", "values": [
      {"measurement": "Relative velocity", "setting": "[1]", "value": 1},
      {"measurement": "Relative velocity", "setting": "[2]", "value": 1},
      {"measurement": "inhibition", "setting": "Saccharomyces cerevisiae [3]", "value": 0, "unit": "%"},
      {"measurement": "Velocity", "setting": "[4]", "value": 100, "unit": "%"},
      {"measurement": "Vmax", "setting": "[5]", "value": 100, "unit": "%"},
      {"measurement": "Km", "setting": "[6]", "value": 710, "unit": "µM"},
      {"measurement": "inhibition", "setting": "[7]", "value": 0, "unit": "%"},
      {"measurement": "Relative velocity", "setting": "Saccharomyces cerevisiae [8]", "value": 1}
    ]}
  ]
}
